Source: PubChem BioAssay (Broad Institute)
Rows were chosen to be rich in hits. Some 3.1% of all compounds tested hit in one or more screens of this group.
Calb FLC: C. albicans growth inhibition with fluconazole, primary screen, CaCi-2 strain, Alamar Blue fluorescence. 300,000 compounds, 0.57% hits. growth inhibition, % (test concentration not listed). AID 1979, 2009. C. albicans CaCi-2 (fluconazole-resistant clinical isolate) + fluconazole, 48 h;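 active = growth inhibition above about 58% in most replicates, limit read from the data, passing the limit was not always enough; inconclusive = exactly half the replicates above a set limit; inactive = most replicates below a set limit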;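 note: all wells also contain fluconazole at 8 µg/ml as a sub-toxic cotreatment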
T cruzi inh: inhibitors of intracellular T. cruzi growth, primary screen, luminescence, NIH3T3 host cells. T. cruzi beta-gal in NIH3T3, 90 h. inhibition, % (no concentration beside the values). 300,000 compounds, 1.4% hits. AID 1885, 2009;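 active = mean inhibition across valid replicates above about 55%, limit read from the data; inconclusive = mean below that limit but half or more replicates reach it; inactive = mean below it, under half of replicates reach it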;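 note: signal also drops with host cell toxicity which is not excluded here; higher percent means less beta-gal luminescence so fewer parasites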
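assay system = mouse NIH/3T3 fibroblasts infected with β-gal-expressing T. cruzi Tulahuen C4 | input = 5,000 NIH/3T3 host cells per well | buffer or medium = DMEM plus 2% FBS | timing = 3 h host attachment, then at least 90 h co-culture | measured by = GalScreen luminescence, 60 min | evaluation = luminescence reflecting intracellular parasite burden, expressed as percent inhibition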
HIF activator: HIF pathway transcriptional activators, primary screen, cell-based, U2OS HRE-luciferase, luminescence; U2OS HRE-luciferase reporter; normalized: DMSO 0%, desferrioxamine 100%; activation, % at 7.5 µM (by protocol); 300,000 compounds, 0.32% hits;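 active = mean activation of at least 10% of the iron chelator positive control signal, with at least half of replicates also reaching 10%; inconclusive = mean and replicate majority disagree about reaching 10%; inactive = mean and most replicates under 10%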
CSC inhib: cancer stem cell viability inhibitors, primary screen, luminescence; 300,000 compounds, 1.1% hits; cancer stem cell-like cells viability; inhibition, % at 7.5 µM; in the data active = inhibition above about 75%; inconclusive = no clear call, values can overlap the other calls; tested in HMLE shEcad cells
PolyA inh: polyadenylation inhibitors in yeast reporter cells, primary screen, luminescence, S. cerevisiae | S. cerevisiae SKY197-pL101 polyadenylation reporter, beta-gal luminescence; efflux-impaired pdr1/pdr3 knockout yeast; score 100 = 6 SD above DMSO | activity score, % at 12 µM | 300,000 compounds, 0.02% hits | AID 1875, 2009;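 active = lowest replicate activity score at least 50, where 100 means six control SD above control mean; inconclusive = lowest score under 50 but half or more replicates reach 50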;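 note: yeast exposed to compound for 9 h at 30 °C; higher score means more reporter readthrough which indicates perturbed polyadenylation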
Beta apoptosis: inhibitors of cytokine-induced beta cell apoptosis, primary screen, luminescence. protection from apoptosis, % (concentration not given with the values). INS-1E cytokine-induced death, ATP luminescence, 48 h; percent of positive-control rescue, neutral wells zero. 300,000 compounds, 0.8% hits;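 active = Every replicate reaches about 75%, or at least half do and their mean reaches it too, limit read from the data; inconclusive = At least half of replicates reach the limit but their mean does not; inactive = Under half of replicates reach the limit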;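 note: higher means more ATP so stronger rescue from cytokine killing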
Hits are given with their value; . = inactive; ? = inconclusive; / = not tested or not shown.

SMILES	Calb FLC	T cruzi inh	HIF activator	CSC inhib	PolyA inh	Beta apoptosis
Cc1ccc(NC(=O)Nc2ccc3c(c2)OCO3)nc1	.	.	.	.	.	.
S=C(Nc1ccc(Oc2ccccc2)cc1)NC1CCCC1	.	.	.	.	.	/
CCCCN1C(=O)/C(=C2\SC(N3CCCCC3)=NC2=O)c2ccccc21	.	.	.	.	.	80
COc1ccc(/C=C/C(=O)NC(=S)Nc2ccccc2C(=O)NC2CCCCC2)cc1	?	.	.	.	.	79
O=C(Nc1ccccc1N1CCCCC1)c1ccc(Cl)c([N+](=O)[O-])c1	.	.	.	79.8	.	.
CC(C)n1cc(CN2CCN(C)C(CCO)C2)c2ccccc21 (stereo not drawn)	.	59	.	.	.	.
Cc1ccc(NC(=S)Nc2cccc(-c3n[nH]c(=S)o3)c2)cc1	.	.	.	.	.	.
COc1cccc(/C=N/NC(=O)CSCC(=O)Nc2ccccc2)c1O	.	.	17	/	.	.
COc1ccc(-c2nn(C)c(=O)c3ccccc23)cc1NC(=O)Cn1nc(C)c2ccccc2c1=O	.	73.6	.	.	.	.
O=C(Nc1ccc(N2CCN(C(=O)c3ccc(Cl)cc3)CC2)cc1)c1ccc([N+](=O)[O-])o1	.	93	.	/	.	/
COc1ccc(CCN2C(=S)N(C)C(=O)C2CC(=O)Nc2ccc(OC)cc2)cc1 (stereo not drawn)	.	.	.	97	.	.
Cc1ccc(C(=O)c2c(C)oc3c2C(=O)C(=O)c2ccccc2-3)cc1	.	?	.	.	.	124
CCCOC(=O)c1ccc(Oc2c(-c3ccc(OC)cc3O)n[nH]c2C)cc1	.	.	.	132	.	.
O=C(Nc1ccc(F)cc1F)N1CCCCC1c1cccnc1 (stereo not drawn)	.	57	.	.	.	.
Cc1cc(C(=O)NNC(=O)c2ccc(NC(=O)CC#N)cc2)c(C)o1	/	/	/	.	/	.
CCCC(=O)NC(c1ccc(Cl)cc1)c1ccc2cccnc2c1O (stereo not drawn)	108.0	65.4	92.2	105.7	.	113.0
CCCCC1CCC(C(=O)N(CCCC)c2c(N)n(CCCC)c(=O)[nH]c2=O)CC1 (stereo not drawn)	.	.	.	.	.	.
O=c1cc(N2CCCCC2)c(-c2ccccc2)nn1Cc1ccc(F)cc1	.	55	.	.	.	.
O=C(CSCc1cccc(Cl)c1)Nc1ccccc1-c1ccccc1	?	.	.	75	.	.
CCN(CC)S(=O)(=O)c1cc(C(=O)Nc2cc(C)[nH]n2)ccc1Cl	.	.	.	.	.	.
COc1ccc(NC2CCCN(C(=O)CCc3ccncc3)C2)cc1OC (stereo not drawn)	.	.	.	/	.	.
O=C(CCCCCN1C(=O)c2cccc3cccc(c23)C1=O)N1CCOCC1	107	.	.	.	.	.
CC1Cc2ccccc2N1C(=O)C(C)n1cc(C(F)(F)F)cc(Cl)c1=O (stereo not drawn)	/	/	/	.	/	.
O=C(NCCc1cccs1)C(c1ccccc1)c1ccccc1	.	.	.	.	.	.
CCCN(CC(=O)Nc1ccccc1OC)C(=O)CC1CCCC1	/	/	/	.	/	.
SMILES	Calb FLC	T cruzi inh	HIF activator	CSC inhib	PolyA inh	Beta apoptosis
Cc1cc(N/N=C/c2ccc(F)cc2)nc(-n2nc(C)cc2C)n1	.	?	.	.	.	109.9
CCc1ccc(OCCn2cccn2)cc1	.	.	.	.	.	.
CCOC(=O)c1cc2c(=O)n3ccccc3nc2n(CCOC)c1=NC(=O)c1ccncc1	114	.	.	.	.	.
Cc1cccc(CN2C(=O)[C@@H]3Cc4c([nH]c5ccccc45)C(C)(C)N3C2=O)c1	.	.	.	76	.	/
O=C(CC12CC3CC(CC(C3)C1)C2)NC(=S)Nc1ccc(CN2CCOCC2)cc1	.	82	.	.	.	.
Cc1cccc2sc(NNC(=O)c3cc(-c4cccs4)nc4ccccc34)nc12	85	.	.	103	.	/
O=C(Oc1cc2oc(=O)cc(-c3ccccc3)c2cc1Cl)C1CCCCC1	77	.	.	.	.	.
CN1CCc2c(sc(NC(=O)c3ccc([N+](=O)[O-])o3)c2C(N)=O)C1	/	64	.	.	.	.
CCCC(=O)NC(c1ccc(Cl)cc1Cl)c1ccc2cccnc2c1O (stereo not drawn)	.	63.5	74.2	109.2	.	94.1
COC(=O)Cn1c(=O)oc2ccc(C)cc21	.	.	.	.	.	.
NC(=O)c1c(NC(=O)c2ccc([N+](=O)[O-])o2)sc2c1CCCC2	.	.	.	.	.	.
Cn1c(=O)c2c(ncn2CC(COCc2ccccc2)OCc2ccccc2)n(C)c1=O (stereo not drawn)	.	.	.	.	.	.
OCCC1CN(Cc2ccc(C(F)(F)F)cc2)CCN1Cc1ccccc1 (stereo not drawn)	.	.	.	/	.	.
COc1cc(NC(=O)CCN2CCN(C/C=C/c3ccccc3)CC2)cc(OC)c1	.	57.6	.	.	.	.
COc1cccc2sc(=NC(=O)CS(=O)(=O)c3ccc(F)cc3)n(C)c12	.	55	.	.	.	/
O=C(CC1CS(=O)(=O)CC1CC(=O)Nc1ccc2c(c1)OCCO2)Nc1ccc2c(c1)OCCO2 (stereo not drawn)	.	.	.	.	.	.
O=C(NCc1ccc2c(c1)OCO2)C1CC(=O)N(c2ccc(Cl)cc2)C1 (stereo not drawn)	.	.	.	/	.	.
O=C1NC(=S)N(c2cccc(Cl)c2)C12CCCCC2	.	.	.	.	.	.
CNCC(=O)N(CC(C)C)c1c(N)n(CC(C)C)c(=O)[nH]c1=O	.	.	.	.	.	.
CC(C)(c1ccccc1)c1ccc(OCCN2CCOCC2)cc1	.	.	.	.	.	.
Cc1csc(N/N=C/c2ccccn2)n1	.	.	.	83	.	.
Cc1ccc(NS(=O)(=O)c2ccc(CCC(=O)NCCO)cc2)cc1	112.5	.	.	.	.	.
CCc1cccc(C)c1NC(=O)COC(=O)c1c2c(nc3ccccc13)/C(=C\c1cccs1)CCC2	.	58.8	.	.	.	.
O/N=C1/C2C3CC4C5C3C1C5C1(OCCO1)C42 (stereo not drawn)	.	.	60.7	.	.	.
CCOc1ccc(S(=O)(=O)N(C(=O)c2ccco2)c2cc3sc(=O)oc3c3ccccc23)cc1	.	.	.	.	.	99
CC(C)NC(=S)N=Nc1c(O)[nH]c2ccc(C(C)C)cc12	.	59	.	.	.	.
CCOC(=O)CSc1nc(C)cc(C)c1C#N	.	.	.	.	.	.
